Experiments:
[1] = In vitro reversibility ratio in U937 cells; format: functional, U-937
Procedure, shortened: (§1)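 Human histiocytic lymphoma U937 cells, read by flow cytometry. Scores whether a complete mitotic block is maintained 10 h after drug washout.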

U-937 [2] = assay: In vitro inhibitory concentration required to inhibit the growth of U937 cells was determined at 10 hr by mitotic block reversibility assay; format: functional; conditions: Homo sapiens, U-937, 10 h; procedure, shortened: as §1
P388 = assay: Fold resistance calculated as the inhibition concentration ratio between retrovirally transformed murine P388/VMDRC.04 and parental P388 cells; format: functional
Procedure, shortened: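 Readout of P-glycoprotein (PgP) susceptibility: IC50 in the retrovirally transformed P388/VMDRC.04 line divided by IC50 in parental P388 cells, giving fold resistance.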

U-937 [3] = assay: In vitro inhibitory concentration required to inhibit the growth of U937 cells was determined at 0 hr by mitotic block reversibility assay; format: functional; conditions: Homo sapiens, U-937, 0 h
DLD-1 = assay: In vitro inhibitory concentration required to inhibit the growth of DLD-1 cells under continuous exposure conditions for 3-4 days; format: functional, cell-based; conditions: Homo sapiens
Procedure, shortened: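 Human colon cancer DLD-1 cells grown under continuous drug exposure for 3–4 days. Growth inhibition measured and IC50 reported ± SEM, n = number of experiments.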

Row | Structure (SMILES) | Reversibility ratio [1] | IC99 (U-937 [2]) [µM] | FR (P388) | IC99 (U-937 [3]) [µM] | IC50 (DLD-1) [pM]
1 | C=C1C[C@@H]2CC[C@@]34C[C@@H]5O[C@@H]6C(O[C@H]7CC[C@H](CC(=O)C[C@@H]8[C@@H](OC)[C@@H](C[C@H](O)COS(C)(=O)=O)O[C@H]8C[C@H]8O[C@@H](CC[C@@H]1O2)C[C@@H](C)C8=C)O[C@@H]7[C@@H]6O3)[C@H]5O4 | 10 | 0.03 | 3 | 0.003 | 800
2 | C=C1C[C@@H]2CC[C@@]34C[C@@H]5O[C@@H]6C(O[C@H]7CC[C@H](CC(=O)C[C@@H]8[C@@H](OC)[C@@H](C[C@H](O)COS(=O)(=O)c9ccc(C)cc9)O[C@H]8C[C@H]8O[C@@H](CC[C@@H]1O2)C[C@@H](C)C8=C)O[C@@H]7[C@@H]6O3)[C@H]5O4 | 4 | 0.03 | 2.4 | 0.007 | 2000
3 | C=C1C[C@@H]2CC[C@@]34C[C@@H]5O[C@@H]6C(O[C@H]7CC[C@H](CC(=O)O[C@@H]8[C@@H](C)[C@@H]9O[C@H](CO)[C@@H](O)C[C@@H]9O[C@H]8C[C@H]8O[C@@H](CC[C@@H]1O2)C[C@@H](C)C8=C)O[C@@H]7[C@@H]6O3)[C@H]5O4 | 24 | – | – | 0.009 | –
4 | C=C1C[C@@H]2CC[C@@]34C[C@@H]5O[C@@H]6C(O[C@H]7CC[C@H](CC(=O)C[C@@H]8[C@@H](OC)[C@@H](C[C@H](O)CO)O[C@H]8C[C@H]8O[C@@H](CC[C@@H]1O2)C[C@@H](C)C8=C)O[C@@H]7[C@@H]6O3)[C@H]5O4 | 13 | 0.038 | 9.7 | 0.003 | 1000
5 | C=C1C[C@@H]2CC[C@@]34C[C@@H]5O[C@@H]6C(O[C@H]7CC[C@H](CC(=O)C[C@@H]8[C@@H](OC)[C@@H](C[C@H](O)CC#N)O[C@H]8C[C@H]8O[C@@H](CC[C@@H]1O2)C[C@@H](C)C8=C)O[C@@H]7[C@@H]6O3)[C@H]5O4 | 15 | 0.03 | 7 | 0.002 | 490
6 | C=C1C[C@@H]2CC[C@@]34C[C@@H]5O[C@@H]6C(O[C@H]7CC[C@H](CC(=O)O[C@@H]8[C@@H](C)[C@@H]9O[C@@H]%10C[C@]%11(C[C@@H]%12O[C@]%13(C[C@H](C)[C@@H]%14O[C@H]([C@@H](O)C[C@@H](O)CO)C[C@@H]%14O%13)C[C@H](C)[C@@H]%12O%11)O[C@@H]%10C[C@@H]9O[C@H]8C[C@H]8O[C@@H](CC[C@@H]1O2)C[C@@H](C)C8=C)O[C@@H]7[C@@H]6O3)[C@H]5O4 | 3 | 0.025 | 2.8 | 0.008 | 740
7 | C=C1C[C@@H]2CC[C@@]34C[C@@H]5O[C@@H]6C(O[C@H]7CC[C@H](CC(=O)C[C@@H]8[C@@H](OC)[C@@H](C[C@H](O)COC(=O)Nc9ccc(OC)cc9)O[C@H]8C[C@H]8O[C@@H](CC[C@@H]1O2)C[C@@H](C)C8=C)O[C@@H]7[C@@H]6O3)[C@H]5O4 | 10 | 0.03 | 5.8 | 0.003 | 860
8 | C=C1C[C@@H]2CC[C@@]34C[C@@H]5O[C@@H]6C(O[C@H]7CC[C@H](CC(=O)C[C@@H]8[C@@H](OC)[C@@H](C[C@@H](O)CO)O[C@H]8C[C@H]8O[C@@H](CC[C@@H]1O2)C[C@@H](C)C8=C)O[C@@H]7[C@@H]6O3)[C@H]5O4 | 33 | 0.1 | 13 | 0.003 | 1900
9 | C=C1C[C@@H]2CC[C@@]34C[C@@H]5O[C@@H]6C(O[C@H]7CC[C@H](CC(=O)O[C@@H]8[C@@H](OC)[C@H](O)[C@H](CCO)O[C@H]8C[C@H]8O[C@@H](CC[C@@H]1O2)C[C@@H](C)C8=C)O[C@@H]7[C@@H]6O3)[C@H]5O4 | 30 | – | – | 0.01 | –
10 | C=C1C[C@@H]2CC[C@@]34C[C@@H]5O[C@@H]6C(O[C@H]7CC[C@H](CC(=O)O[C@@H]8[C@@H](OC)[C@@H](C[C@H](O)CO)O[C@H]8C[C@H]8O[C@@H](CC[C@@H]1O2)C[C@@H](C)C8=C)O[C@@H]7[C@@H]6O3)[C@H]5O4 | 8 | – | – | 0.002 | –
11 | C=C1C[C@@H]2CC[C@@]34C[C@@H]5O[C@@H]6C(O[C@H]7CC[C@H](CC(=O)C[C@@H]8[C@@H](OC)[C@@H](C[C@H](O)COC(=O)Nc9ccc(Cl)cc9)O[C@H]8C[C@H]8O[C@@H](CC[C@@H]1O2)C[C@@H](C)C8=C)O[C@@H]7[C@@H]6O3)[C@H]5O4 | 22 | 0.065 | 8.6 | 0.003 | 1300
12 | C=C1C[C@@H]2CC[C@@]34C[C@@H]5O[C@@H]6C(O[C@H]7CC[C@H](CC(=O)C[C@@H]8[C@@H](OC)[C@@H](C[C@H](O)COC(=O)Nc9ccccc9)O[C@H]8C[C@H]8O[C@@H](CC[C@@H]1O2)C[C@@H](C)C8=C)O[C@@H]7[C@@H]6O3)[C@H]5O4 | 22 | 0.065 | 5.7 | 0.003 | 1000
13 | C=C1C[C@@H]2CC[C@@]34C[C@@H]5O[C@@H]6C(O[C@H]7CC[C@H](CC(=O)C[C@@H]8[C@@H](OC)[C@@H](C[C@H](O)CN=[N+]=[N-])O[C@H]8C[C@H]8O[C@@H](CC[C@@H]1O2)C[C@@H](C)C8=C)O[C@@H]7[C@@H]6O3)[C@H]5O4 | 10 | 0.03 | 1.9 | 0.003 | 530
14 | C=C1C[C@@H]2CC[C@@]34C[C@@H]5O[C@@H]6C(O[C@H]7CC[C@H](CC(=O)C[C@@H]8[C@@H](OC)[C@@H](CCO)O[C@H]8C[C@H]8O[C@@H](CC[C@@H]1O2)C[C@@H](C)C8=C)O[C@@H]7[C@@H]6O3)[C@H]5O4 | 33 | 0.1 | 8.5 | 0.003 | 660
15 | C=C1C[C@@H]2CC[C@@]34C[C@@H]5O[C@@H]6C(O[C@H]7CC[C@H](CC(=O)C[C@@H]8[C@@H](OC)[C@@H](CC(=O)CO)O[C@H]8C[C@H]8O[C@@H](CC[C@@H]1O2)C[C@@H](C)C8=C)O[C@@H]7[C@@H]6O3)[C@H]5O4 | 10 | 0.03 | 3.7 | 0.003 | 1100

— ChEMBL document CHEMBL1138023, “Macrocyclic ketone analogues of halichondrin B” (Bioorg Med Chem Lett, 2004)
